The values that follow come from PubChem BioAssay.

Experiment [1] can be described thus: Her2 expression decrease, cell viability multiplex – SKBR3 breast tumor cells, AlphaScreen, ATP viability, primary screen (AID 461;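 active means Her2 level under about 52% in both replicate screens, with viability over 70% of control, limit read from the data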;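 on Her2 level: lower value means less Her2 protein in the cells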;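 on viability: percent of carrier control wells set as 100% viability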). The settings on record: SKBR3 Her2 protein level, 18-24 h, measured here: SKBR3 viability, ATP luminescence, at 10 µM. In general terms: Bead proximity is the source of the signal in Alpha formats.
Experiment [2] addresses Receptor tyrosine-protein kinase erbB-2 (Homo sapiens) (UniProt P04626). Described as above. To be noted: 18-24 h, at 10 µM, stronger effect = lower value.
Experiment [3] is described as follows: reduced viability of SK-BR-3 breast cancer cells – cell-based, 24 h, human, pilot screen (AID 572;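 active means viability at or below 10% of carrier control in both of two separate runs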;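 further: compound exposure lasted between 18 and 24 h rather than exactly 24 h; 100% = carrier-treated control wells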). The settings on record: SK-BR-3 viability, CellTiter-Glo luminescence, at 10 µM, stronger effect = lower value.
A short description of experiment [4]: HUVEC growth inhibition – cell-based, human, primary screen (AID 575;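 active means viability at or below 30% in both replicate assays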;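 further: 100% = median of untreated cell wells with 0.1% DMSO on each plate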). To be noted: HUVEC proliferation, CellTiter-Glo luminescence, 72 h; at 10 µM; stronger effect = lower value. The method in brief: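 Test system – primary HUVEC, no more than 12 passages · Dosing – one dose, 10 µM final, 0.1% DMSO · Times – 72 h treatment at 37 °C · Measured by – ATP-based CellTiter-Glo luminescent read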
A general note: ATP-based viability assays read luminescence as a measure of living cells.

A short description of experiment [5]: H69AR cell proliferation blockers – human, duplicate replicates, primary screen (AID 580).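 Further: 100% = mean luminescence of untreated wells and 0% = no signal.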 The settings on record: H69AR lung tumor cells viability, ATP luminescence, 72 h; at 10 µM; stronger effect = lower value.
Experiment [6] can be described thus: MRP1 drug-resistance reversers in H69AR cells – cell-based, doxorubicin co-treatment, pilot screen (AID 601;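 active means viability loss from added drug above about 55%, and viability with drug at most 40%, in both replicates, limit read from the data, passing the limit was not always enough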). The settings on record: CellTiter-Glo, 72 h, at 10 µM; for differential viability (reversal): stronger effect = higher value.
Experiment [7] can be described thus: yeast transport mutant growth inhibition pilot in 384-well plates, post-Golgi transport modulator project (AID 636; in the data active means inhibition above about 31%). To be noted: absorbance 615 nm, about 18 h, stronger effect = higher value.
A short description of experiment [8]: growth suppression of yeast trafficking mutant, preliminary HTS, modulators of trafficking downstream of Golgi apparatus project, 1536-format plate, OD 615 nm (AID 637; in the data active means inhibition above about 30%). To be noted: yeast transport mutant growth, absorbance 615 nm, 18 h; stronger effect = higher value.
Setting [9] is: H69AR cells + 2 uM doxorubicin, measured here: viability with 2 uM doxorubicin, stronger effect = lower value.
[10] abbreviates: H69AR cells, compound alone cytotoxicity.

Active and inactive are the calls of the source.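 How the source made its calls, unless noted: active means viability at or under a set limit in both replicates, limit being median viability minus 3 SD (cut at about 48% in these data, passing the limit was not always enough); inconclusive means at or under the limit in just one replicate; inactive means at or above the limit in both replicates.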

Chain of Receptor tyrosine-protein kinase erbB-2 (Homo sapiens) (P04626 whole entry, looked up): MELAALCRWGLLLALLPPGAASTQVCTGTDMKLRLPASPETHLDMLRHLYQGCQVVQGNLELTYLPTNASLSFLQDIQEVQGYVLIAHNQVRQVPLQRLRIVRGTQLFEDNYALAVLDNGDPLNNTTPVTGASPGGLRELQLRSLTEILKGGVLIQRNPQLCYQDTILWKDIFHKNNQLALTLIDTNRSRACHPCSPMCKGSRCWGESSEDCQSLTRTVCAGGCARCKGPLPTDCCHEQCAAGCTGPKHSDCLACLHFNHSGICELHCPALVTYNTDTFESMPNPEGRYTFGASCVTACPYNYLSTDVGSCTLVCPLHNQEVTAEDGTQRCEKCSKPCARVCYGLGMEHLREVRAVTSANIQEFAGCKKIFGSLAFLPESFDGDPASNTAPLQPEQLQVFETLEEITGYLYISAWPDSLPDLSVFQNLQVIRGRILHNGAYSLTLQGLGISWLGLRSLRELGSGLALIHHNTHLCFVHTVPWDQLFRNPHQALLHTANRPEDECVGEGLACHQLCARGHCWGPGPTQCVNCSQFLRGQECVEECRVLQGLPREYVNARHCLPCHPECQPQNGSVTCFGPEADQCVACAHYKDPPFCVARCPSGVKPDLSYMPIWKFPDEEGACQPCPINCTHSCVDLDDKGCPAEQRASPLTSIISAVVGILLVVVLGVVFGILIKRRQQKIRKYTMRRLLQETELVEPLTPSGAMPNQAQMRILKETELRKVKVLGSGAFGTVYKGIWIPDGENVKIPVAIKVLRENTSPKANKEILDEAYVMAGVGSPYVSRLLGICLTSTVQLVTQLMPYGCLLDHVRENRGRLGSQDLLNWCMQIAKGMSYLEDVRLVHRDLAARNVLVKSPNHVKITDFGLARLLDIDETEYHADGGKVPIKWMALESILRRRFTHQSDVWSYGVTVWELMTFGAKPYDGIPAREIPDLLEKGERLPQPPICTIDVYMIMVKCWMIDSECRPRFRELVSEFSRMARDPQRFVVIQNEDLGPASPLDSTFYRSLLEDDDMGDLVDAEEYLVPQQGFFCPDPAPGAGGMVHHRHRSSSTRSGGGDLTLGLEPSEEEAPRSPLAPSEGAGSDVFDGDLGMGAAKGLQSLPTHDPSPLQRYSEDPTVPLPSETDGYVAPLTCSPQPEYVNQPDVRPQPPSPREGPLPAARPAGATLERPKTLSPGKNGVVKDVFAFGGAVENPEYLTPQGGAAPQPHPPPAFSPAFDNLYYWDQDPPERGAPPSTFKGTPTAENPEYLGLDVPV

Usually viability stands for a read-out of living cells in per cent, often relative to untreated cells. Broadly, the inhibition is the change of the read-out against control, counted positive when it falls. Turning to `CCOC(=O)C1CCN(c2c(NCCN3CCN(c4ccccc4)CC3)c(=O)c2=O)CC1`, the viability in experiment [1] was 87.5%; in experiment [3], 87.5% (inactive); in experiment [4] it was 92.1% (inactive); in experiment [5], 99.1% (inactive); in experiment [6] (setting [9]) it was 104%; in experiment [6] (setting [10]) it was 99.1%. Further, the Her2 level in experiment [2] is 98.5% (inactive). Moreover, in experiment [6] (H69AR cells + 2 uM doxorubicin), the differential viability (reversal) is -5.04% (inactive). In addition, the values for the inhibition in experiment [7] and in experiment [8] were 0.38% (inactive) and -3.33% (inactive), respectively.
Take `CCCCN(C)CCCNC(=O)CC1Oc2ccccc2NC1=O` (stereo not given): the viability in experiment [1] was 86.5%; in experiment [3] it was 86.5% (inactive); in experiment [4], 104% (inactive); in experiment [5] it was 93.4% (inactive); in experiment [6] (setting [9]), 100%; in experiment [6] (setting [10]) it was 93.4%. Further, in experiment [2], the Her2 level was 91.5% (inactive). Further, the differential viability (reversal) in experiment [6] (H69AR cells + 2 uM doxorubicin) is -7.03% (inactive). The figures for the inhibition in experiment [7] and in experiment [8] were -4.53% (inactive) and 2.95% (inactive), respectively.
In the case of `CC(=O)N1C(=O)N(C)C2C1N(C(C)=O)C(=O)N2C` (stereo not given), the viability in experiment [1] was 125%; in experiment [3] it was 125% (inactive); in experiment [4] it was 92.4% (inactive); in experiment [5], 93.5% (inactive); in experiment [6] (setting [9]) it was 95.1%; in experiment [6] (setting [10]), 93.5%. Also, the Her2 level in experiment [2] is 104% (inactive). The differential viability (reversal) in experiment [6] (H69AR cells + 2 uM doxorubicin) was -1.64% (inactive). Moreover, the inhibition in experiment [7] is -1.18% (inactive); in experiment [8], -6.45% (inactive).
Regarding `N#C/C(=C(/O)CN1CCOCC1)c1nc2ccccc2s1`, the viability in experiment [1] was 89.5%; in experiment [3], 89.5% (inactive); in experiment [4] it was 99.3% (inactive); in experiment [5], 106% (inactive); in experiment [6] (setting [9]), 100%; in experiment [6] (setting [10]), 106%. For the same compound, the Her2 level in experiment [2] is 145% (inactive). Also, the differential viability (reversal) in experiment [6] (H69AR cells + 2 uM doxorubicin) was 5.77% (inactive). Moreover, the inhibition in experiment [7] is 2.73% (inactive); in experiment [8] it was -13.8% (inactive).
Consider `CCOC(=O)c1cccnc1SCC(=O)NC(C)CC` (stereo not given), for which the viability is 92% in experiment [1]; 92% (inactive) in experiment [3]; 96.7% (inactive) in experiment [4]; 102% (inactive) in experiment [5]; 92.3% in experiment [6] (setting [9]); 102% in experiment [6] (setting [10]). In experiment [2], the Her2 level was 93% (inactive). For the same compound, in experiment [6] (H69AR cells + 2 uM doxorubicin), the differential viability (reversal) was 9.73% (inactive). The inhibition in experiment [7] was 2.08% (inactive); in experiment [8], -3.61% (inactive).
Consider `Cc1cc2ccccn2c1C(=O)c1ccncc1`, for which the viability in experiment [1] was 114%; in experiment [3], 114% (inactive); in experiment [4] it was 106% (inactive); in experiment [5] it was 87.9% (inactive); in experiment [6] (setting [9]), 78.8%; in experiment [6] (setting [10]), 87.9%. In experiment [2], the Her2 level was 98% (inactive). Also, in experiment [6] (H69AR cells + 2 uM doxorubicin), the differential viability (reversal) is 9.15% (inactive). The inhibition is -3.77% (inactive) in experiment [7] and 2.22% (inactive) in experiment [8].
In the case of `COCCNC(=O)CSc1nc(-c2ccc(OC)c(OC)c2)cc(C(F)(F)F)n1`, the viability was 98.5% in experiment [1]; 98.5% (inactive) in experiment [3]; 101% (inactive) in experiment [4]; 89% (inactive) in experiment [5]; 100% in experiment [6] (setting [9]); 89% in experiment [6] (setting [10]). Besides, the Her2 level in experiment [2] is 94% (inactive). Also, the differential viability (reversal) in experiment [6] (H69AR cells + 2 uM doxorubicin) was -11.1% (inactive). Also, the inhibition is 1.84% (inactive) in experiment [7] and -2.3% (inactive) in experiment [8].
For `CCOC(=O)N1CCN(C(=O)C2CC(=O)N(Cc3ccc(OC)cc3)C2)CC1` (stereo not given), the viability is 96.5% in experiment [1]; 96.5% (inactive) in experiment [3]; 112% (inactive) in experiment [4]; 93.3% (inactive) in experiment [5]; 96.8% in experiment [6] (setting [9]); 93.3% in experiment [6] (setting [10]). The Her2 level in experiment [2] was 91% (inactive). Moreover, the differential viability (reversal) in experiment [6] (H69AR cells + 2 uM doxorubicin) is -3.47% (inactive). Further, the inhibition in experiment [7] was -4.34% (inactive); in experiment [8] it was -1.45% (inactive).
Take `CCOc1ccc2nc(SCc3ccc(C(=O)OC)o3)[nH]c2c1`: the viability in experiment [1] was 77%; in experiment [3] it was 77% (inactive); in experiment [4] it was 89.5% (inactive); in experiment [5] it was 109% (inactive); in experiment [6] (setting [9]), 96.4%; in experiment [6] (setting [10]), 109%. Moreover, the Her2 level in experiment [2] was 87.5% (inactive). The differential viability (reversal) in experiment [6] (H69AR cells + 2 uM doxorubicin) was 12.7% (inactive). Further, the results for the inhibition in experiment [7] and in experiment [8] were -0.4% (inactive) and -2.42% (inactive), respectively.
With `NC(=O)NC(c1ccccc1)c1ccccc1F` (stereo not given), the viability in experiment [1] was 91%; in experiment [3] it was 91% (inactive); in experiment [4], 91.6% (inactive); in experiment [5], 105% (inactive); in experiment [6] (setting [9]) it was 98.3%; in experiment [6] (setting [10]), 105%. Also, the Her2 level in experiment [2] is 106% (inactive). Besides, the differential viability (reversal) in experiment [6] (H69AR cells + 2 uM doxorubicin) is 6.78% (inactive). Also, the inhibition is -0.51% (inactive) in experiment [7] and -8% (inactive) in experiment [8].
With `Cc1cc(Cl)ccc1OCCCC(=O)NO`, the viability in experiment [1] was 80.5%; in experiment [3] it was 80.5% (inactive); in experiment [4] it was 71.3% (inactive); in experiment [5] it was 2.07% (active); in experiment [6] (setting [9]), 22.7%; in experiment [6] (setting [10]) it was 2.07%. Also, in experiment [2], the Her2 level is 76% (inactive). The differential viability (reversal) in experiment [6] (H69AR cells + 2 uM doxorubicin) was -20.7% (inactive). Moreover, the inhibition was 2.18% (inactive) in experiment [7] and 3.83% (inactive) in experiment [8].
Turning to `O=C(COC(=O)CSc1nnc(-c2ccc(Cl)cc2)o1)NCc1ccc2c(c1)OCO2`, the viability in experiment [1] was 98%; in experiment [3], 98% (inactive); in experiment [4], 90.8% (inactive); in experiment [5] it was 104% (inactive); in experiment [6] (setting [9]), 100%; in experiment [6] (setting [10]) it was 104%. Besides, in experiment [2], the Her2 level is 84% (inactive). Further, the differential viability (reversal) in experiment [6] (H69AR cells + 2 uM doxorubicin) was 3.27% (inactive). Further, the results for the inhibition in experiment [7] and in experiment [8] were -4.19% (inactive) and 0.79% (inactive), respectively.
`CCC(=O)c1ccc(OCCN2CCOCC2)cc1`: the viability in experiment [1] is 99.5%; in experiment [3], 99.5% (inactive); in experiment [4], 111% (inactive); in experiment [5], 109% (inactive); in experiment [6] (setting [9]), 92.1%; in experiment [6] (setting [10]), 109%. Further, the Her2 level in experiment [2] was 91.5% (inactive). For the same compound, the differential viability (reversal) in experiment [6] (H69AR cells + 2 uM doxorubicin) is 17% (inactive). For the same compound, the inhibition in experiment [7] was -5% (inactive); in experiment [8], -3.87% (inactive).
Take `CCOC(=O)c1sc(=NC(=O)c2ccc(OC)c(OC)c2)n(C)c1C`: the viability was 121% in experiment [1]; 121% (inactive) in experiment [3]; 108% (inactive) in experiment [4]; 65% (inactive) in experiment [5]; 71.7% in experiment [6] (setting [9]); 65% in experiment [6] (setting [10]). Further, the Her2 level in experiment [2] is 84% (inactive). Besides, the differential viability (reversal) in experiment [6] (H69AR cells + 2 uM doxorubicin) is -6.65% (inactive). The inhibition in experiment [7] was -5.06% (inactive); in experiment [8], -0.16% (inactive).
